In the data set the test system is MS2 coat protein. Put plainly: apparent Kd, MS2 coat protein; higher = weaker binding; RNA-MaP array; FMN 200 µM where present. The method in brief:
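Designs were transcribed by stalled E. coli RNA polymerase on Illumina sequencing-chip clusters. They were titrated with SNAP-549-labelled MS2 coat protein from 0.7 or 1.5 nM, doubling to 3 µM, without and then with constant ligand. Buffer: 100 mM Tris-HCl pH 7.5, 80 mM KCl, 4 mM MgCl2, BSA, DTT, yeast tRNA, Tween-20. Green signal was normalised to red-channel RNA signal and control-cluster median Fmax. Apparent Kd is the median of filtered per-cluster binding-curve fits.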

[1] abbreviates: designed as: OFF switch for flavin mononucleotide, no ligand.
The mark [2] stands for this setting: ligand present: flavin mononucleotide, designed as: OFF switch for flavin mononucleotide.
Where [3] appears, read: designed as: ON switch for flavin mononucleotide, no ligand.
[4] abbreviates: ligand present: flavin mononucleotide, designed as: ON switch for flavin mononucleotide.

For the sequence “CCUCCACAUGAGGAUCACCCAUGUCAGGAUAUCGUGUGUUUUUUUUCGGUCGUGCGUGCGAGAAGGGACGUCUU”, the apparent Kd – broadly, a dissociation constant that holds for the conditions of the assay – was 25.9 nM under setting [1] and 29.7 nM under setting [2].

Take “CAGCCCUGAGGAUAUCCAUCCUUGUACAUGAGGAUCACCCAUGUUUUCCUCUGGGCUUUGGGAGAAGGCAGGUAUC”: the “apparent Kd” value is, setting by setting: under setting [1], 74.6 nM; under setting [2], 77.1 nM. With “CCUGUGUGAGGAUAUGUACUGCUCCUGUCCAACAGUGUAGAGCAGAAGGCACAUGAGGAUCACCCAUGUGAAAA”, the “apparent Kd” value by setting is: under setting [1], 26.2 nM; under setting [2], 23.1 nM. With “AUAUCCCGAGGAUAUACAUGAGGAUCACCCAUGUCGGGCCUCUGGCCUAAGGCCGAAAGUAGAAGGUGGGUUUC”, the “apparent Kd” value under setting [1] was found to be 177 nM and the “apparent Kd” value under setting [2] came out at 250 nM. On to “AGAUUUGUACAUGAGGAUCACCCAUGUUAAUAGGUGUUUGUCAGAAGGCAUUAAUAGAGAUUUAAUGAGGAUAUGAAGUUACAA”, for which the “apparent Kd” value came to 70.3 nM under setting [3] and 46.3 nM under setting [4]. As for “CCUAUGUGAGGAUAUCACUGGUCUGCUCACUAGAUGAUCAGUGAGAAGGCACAUGAGGAUCACCCAUGUCAGUG”, the “apparent Kd” value reads like this: under setting [1], 183 nM; under setting [2], 41.7 nM.

“GCAUGAUACUAGGAUAUCAGCAUACUUCAAUGUUGAGAAGGAGUAACAUGAGGAUCACCCAUGUAUCCAACAUG”: the “apparent Kd” value reads like this: under setting [1], 59.4 nM; under setting [2], 166 nM.

Take “CUUCUGUGAGGAUAUGUUAGUUCCCAGCAAAUCGCUGGGAGACAGAAGGCACAUGAGGAUCACCCAUGUGGGCG”: the “apparent Kd” value reads like this: under setting [1], 39.2 nM; under setting [2], 221 nM. Taken in the same sequence, the figures for “ACUGGAGCAGGAUAUAUAUGACGUGCUUCGGCACGAAGAUCACAUGAGGAUCACCCAUGUAGAAGGGCUCCAGU” were 106 nM and 813 nM. With “GAGCUAUGAGGAUAUGCAUAUAUGCGGUUUCGUGUGGUACUACAUGAGGAUCACCCAUGUAGAAGGCGUGGCAG”, the “apparent Kd” value came out at 16 nM under setting [1] and 17.5 nM under setting [2]. As for “CAGCAAAAGUAGAAGGCAGUACUGAUUCAGUACUGAGGAUAUACAUGAGGAUCACCCAUGUGUUCCAGCUGAAUAAUAAAAUAA”, the “apparent Kd” value runs as follows: under setting [1], 8.89 nM; under setting [2], 116 nM.

On to “GUAUAUAGUGUGAGGAUAUGCUGGUCCUUGGAUCAGCAGAAGGCACAUGAGGAUCACCCAUGUAGUUAAAUAUG”, for which the “apparent Kd” value under setting [1] came out at 26.8 nM and the “apparent Kd” value under setting [2] came to 100 nM. For the sequence “UUGUGCUUAGAGAAGGUUCAAACUACAUAUUGCGCACAUGAGGAUCACCCAUGUUGGUGAAUAAGAAAGGAUAUUUGACUGUAU”, the “apparent Kd” value under setting [1] was 131 nM and the “apparent Kd” value under setting [2] came out at 98 nM. Regarding “UAAUUAAUAAGAUCAAUUAAUUAACAUGAGGAUCACCCAUGUGAGGAUAUCAGCUCGAUUAGAGCUGAGAAGGCACAAUAAUUA”, the “apparent Kd” value under setting [1] amounted to 43.2 nM and the “apparent Kd” value under setting [2] was found to be 102 nM. With “GUACAGCGACAUGAGGAUCACCCAUGUAGCCGCCGAUCGUCGCAGGAUAUGGCAAAGGUUAACAGUCAGAAGGGUGAUGUUCGA”, the “apparent Kd” value by setting is: under setting [3], 73.6 nM; under setting [4], 41.3 nM.

With “CAGCCCUGAGGAUAUCCCUACUUGUACAUGAGGAUCACCCAUGUCCUCCUCCGGGCUUCGGGAGAAGGCAGGUCUC”, the “apparent Kd” value under setting [1] is 15.8 nM. In the case of “AGAAACCGAGGAUAUACAUGAGGAUCACCCAUGUCAAGCGGCAUCUACCGAACCUUCUGUAGAAGGCGGAAAAC”, the “apparent Kd” value reads like this: under setting [1], 19.9 nM; under setting [2], 22.9 nM. As to “CCAUGGCAUGUAGGAUAUGUCUGACAAAGUCAGACAGAAGGACAUGAGGAUCACCCAUGUAAUGGAAAACCAAUAUAGCCAUGG”, the “apparent Kd” value runs as follows: under setting [1], 7.62 nM; under setting [2], 11.3 nM. As for “CGUUUUUAUGUAGGAUAUGCUUGUGGUAAGAUAGCAGAAGGACAUGAGGAUCACCCAUGUUAAUGAUAGAGAUUUUAUGUUGCG”, the “apparent Kd” value by setting is: under setting [1], 37.9 nM; under setting [2], 50.2 nM. Regarding “AUAGCAACAUGAGGAUCACCCAUGUAGGAUAUCGCUAUUGUAAUCAUGAAACAUGAUUACAAUAGCGAGAAGGACAUAUGCUAG”, the “apparent Kd” value is 11.5 nM under setting [1] and 12.2 nM under setting [2].

For “AGUAACAGAGGAUAUACUGUUUUAUGUGUUUGUUAUUUUAAACAUGAGGAUCACCCAUGUAGAAGGCUGAAUGA”, the “apparent Kd” value under setting [1] was 27.1 nM and the “apparent Kd” value under setting [2] is 25.3 nM. “UUAUAAAAUAUAGGAUAUGGAAACAUGAGGAUCACCCAUGUAUGAUAAGAUAAAUUAUGAUAUAGCCAGAAGGAUACAAUUUUU”: the “apparent Kd” value by setting is: under setting [3], 37.3 nM; under setting [4], 35 nM. “UGUCGGAGCAGAGGAUAUUACAUGAGGAUCACCCAUGUAUGAACCAAUAGCUGGAAACAGCAAUGUGAGAAGGCUGCUCCGACA”: the “apparent Kd” value came to 5.47 nM under setting [1] and 52.3 nM under setting [2]. For the sequence “ACAAGAUCAGGAUAUACAUGAGGAUCACCCAUGUAUAUCAAAAAAGGGCUUUCUACAUGUAGAAGGGAUCUUGU”, the “apparent Kd” value runs as follows: under setting [1], 13.9 nM; under setting [2], 11.8 nM. On the same counts, the results for “CGUUUGUAAGGAUAUAGCCACAUUACGAAUAAGUAGUGUGGCUAGAAGGUACAUGAGGAUCACCCAUGUAUGGG” are 157 nM and 192 nM.

For “GCUUGUGAAGGAUAUACUGGCGGCAUGCGCUCGGCACGCGCACAUGAGGAUCACCCAUGUAGAAGGUCAAACGU”, the “apparent Kd” value was determined as 22.4 nM under setting [1] and 22.8 nM under setting [2]. In the case of “GUACCUUAUGAGAAGGCGAUCAUUAAACAUGAUCGAGGAUAUCAUGAAAACAUGAGGAUCACCCAUGUAUGGGUAUUAUGGUAC”, the “apparent Kd” value under setting [3] was 33.6 nM and the “apparent Kd” value under setting [4] is 16.4 nM. Regarding “CCGGAAAUAGAGGAUAUCGUAUCGGAUACGAUACGAGAAGGCUGUACAUGAGGAUCACCCAUGUGUCCUACCGG”, the “apparent Kd” value was 11.2 nM under setting [1] and 21.6 nM under setting [2]. Turning to “GCCCGGGCAGGAUAUGCCCGGGCGCACAUGAGGAUCACCCAUGUGGCCCUGUGCCGUCCGGCAGAAGGGCCCGGGC”, the “apparent Kd” value reads like this: under setting [1], 90.1 nM; under setting [2], 87.4 nM. Turning to “GCACUGGAUGUAGGAUAUCAGGACGAUAAGUCCUGAGAAGGACAUGAGGAUCACCCAUGUCUCAAAACCAGUGCAUAUAAUAUA”, the “apparent Kd” value stood at 13.2 nM under setting [1] and 19.1 nM under setting [2]. Taken in the same sequence, the figures for “GUCAGCUCGUGAGGAUAUACAACACAGCUUCGGCAGUGUAUUAAGAUCACAUGAGGAUCACCCAUGUAGAAGGCACGAGCUGAU” were 13.1 nM and 209 nM. On the same counts, the results for “CUAUGCGGAAUAGGAUAUUCGUUCAUGAGGAUAGAAGAAGGGUUACAUGAGGAUCACCCAUGUAUGCACAUGAGGAUCCCUUAG” are 252 nM and 228 nM. In the case of “GGGCUGUCAGGAUAUUUUGGGCCCGGGUAAACCCGGGCCCGGGAGAAGGGACAUGAGGAUCACCCAUGUGGCCC”, the “apparent Kd” value is 34.7 nM under setting [1] and 37.3 nM under setting [2]. Turning to “AUCUUCGGAGGAUAUUCUCCGUCACACAUGAGGAUCACCCAUGUCAUUCGAAUGGGUUCGGAAGAAGGUCGAAGGU”, the “apparent Kd” value by setting is: under setting [1], 236 nM; under setting [2], 171 nM. Regarding “GCCUUAUCCGUCAGGAUAUACAGCCGUUAGUUGUUGUAGAAGGGACAUGAGGAUCACCCAUGUACGUACCAUUG”, the “apparent Kd” value came out at 18.7 nM under setting [1] and 30.7 nM under setting [2]. Taken in the same sequence, the figures for “AGGUAACAUGAGGAUCACCCAUGUCAGGAUAUCAGUAAGAUGAGUAUAGAAGAGAGUAUGAGAAGGGACUAUAU” were 31 nM and 25.6 nM. As to “AUCAGCUUGACAGGAUAUACAUGUCAGCGAAAGCUGACUAUCUUAAUAACAUGAGGAUCACCCAUGUAGAAGGGUCGAGCUGAU”, the “apparent Kd” value came to 16.9 nM under setting [1] and 26.4 nM under setting [2]. Turning to “AACUUCCCGUCAGGAUAUCGCCGUAGGUCCUCGGGUCUCGCCGUCAUACAUGAGGAUCACCCAUGUGAGAAGGGACGGGAUUCA”, the “apparent Kd” value is, setting by setting: under setting [1], 21.8 nM; under setting [2], 117 nM. On the same counts, the results for “UAUGCGAGAGGAUAUACAUGAGGAUCACCCAUGUGUCCGACACAAUUCAGUUGCAUAUGUAGAAGGCUUGCGAC” are 14.4 nM and 19.6 nM.

“CAGCUCUGAGGAUAUCCAUCCUCCUACAUGAGGAUCACCCAUGUUUCCCUCUGGGUUUUCGGAGAAGGCAGUUUUU”: the “apparent Kd” value came out at 248 nM under setting [1] and 425 nM under setting [2]. Consider “GAGGAGGUAGGAUAUACGAUAAUAUAGGGUAGAUAUAUAACACAUGAGGAUCACCCAUGUAGAAGGACCAGGAG”, for which the “apparent Kd” value stood at 34.4 nM under setting [1] and 62.4 nM under setting [2]. Taken in the same sequence, the figures for “AUCGUGCAGCUUUGCUGUACGAGUACAUGAGGAUCACCCAUGUAGGAUAUGGUACGCUUUGCGUGCUAGAAGGAUAUGCGAUUG” were 43.8 nM and 46.1 nM. Take “AUCUAAGAAUUAAUUGUGACAGUGAGAAGGCUAUAGUAUGUGACCGACAUGAGGAUCACCCAUGUAGAGGAUAUCACUUGCUAC”: the “apparent Kd” value reads like this: under setting [1], 71.8 nM; under setting [2], 335 nM. Turning to “GGAGCCGGCACCGAGGAUAUUCAUAUUAAAACAUGAGGAUCACCCAUGUAGGCCAGAAGGCUUUGGGAGAAGGCGGAUCGGCUCG”, the “apparent Kd” value by setting is: under setting [3], 604 nM; under setting [4], 38.7 nM. Take “UCAGGCUUCGAGAAGGACAUGAGGAUCACCCAUGUGCGUGUAAAACAGCCAAAAGGCUGCAUCAUGUAGGAUAUCGGAGUCUGC”: the “apparent Kd” value came out at 279 nM under setting [1] and 192 nM under setting [2]. As for “UUUCCGCAAGGAUAUACGGGCUGUGCUUUUCAUUUCUUACAACAUGAGGAUCACCCAUGUAGAAGGUGCUUCUU”, the “apparent Kd” value was 208 nM under setting [1] and 217 nM under setting [2].

Consider “AGUAGAUCAGGAUAUACGUGAAAGGUCAAAGUGUCCCUACUACAUGAGGAUCACCCAUGUAGAAGGGAUCUACA”, for which the “apparent Kd” value runs as follows: under setting [1], 13.4 nM; under setting [2], 14.6 nM. On the same counts, the results for “AAAUUAGUUGUAGGAUAUCGGUCGAACAUCUCACGAGAAGGGCAACAUGAGGAUCACCCAUGUAGGUCGCCUACGUAAGAUCGC” are 5.84 nM and 6.71 nM.

For the sequence “AAUAUACAUGAGGAUCACCCAUGUUUUGGUGCAUGAGGAUAUAAAAACAAUUACAUAAAGUUAGAAGGCAUGAAUA”, the “apparent Kd” value turned out to be 54.9 nM under setting [3] and 47.9 nM under setting [4].

For the origin of these results see the EternaBench riboswitch data.
